# According to article PMC4931877 (The Journal of Pharmacology and Experimental Therapeutics, 2016):
# How the values were obtained:
# [1] = SAD study plasma pharmacokinetics; assay type: in vivo, human; settings: for Cmax / AUC(0-t) / AUC(0-inf) / half-life: human, plasma, oral; for Cmax: Cmax GM (CV%); for AUC(0-t): AUC0–t GM (CV%); for AUC(0-inf): AUC0–∞ GM (CV%)
# Summary of the method: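 Young subjects (8 per panel, 3:1 active:placebo) received single oral 10–1200 mg doses as solution or capsule; elderly subjects received 900 mg. Panel 4 was dosed fasted, after a high-fat meal, or 2 h after 40 mg famotidine. Plasma drug was measured by validated LC-MS/MS with noncompartmental analysis.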
# [2] = SAD study CSF pharmacokinetics; assay type: in vivo, human
# Summary of the method: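 In panel 9, 15 healthy subjects received a single 900-mg dose or placebo (2:1) in the fasted state. CSF was drawn by lumbar cannulation at −1, 0, 2, 4, 6, 8, 12, 15, 18 and 24 h postdose, using polypropylene ware and a pump without a filter. Samples were stored at −80°C, and drug was measured by validated LC-MS/MS.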
# CSF Aβ peptides [3] = assay: MAD study pharmacodynamic effects on CSF Aβ peptides; assay type: in vivo, human
# [4] = tested on: plasma Aβ40, Aβ42, and total Aβ; assay: MAD study pharmacodynamic effects on plasma Aβ; assay type: in vivo, human
# Summary of the method: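 Healthy volunteers were dosed once daily at 50, 100 or 200 mg for up to 28 days. EDTA plasma was stored at −80°C. Aβ40 and Aβ42 were measured by Luminex duplex immunoassay (LLOQ 30 and 3 pg/ml) and total Aβ by MSD (LLOQ 50 pg/ml), in duplicate. Values are % change from baseline, analysed by repeated-measures ANCOVA.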
# CSF Aβ peptides [5] = assay: SAD study pharmacodynamic effects on CSF Aβ peptides; assay type: in vivo, human
# Summary of the method: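 After a single oral dose, CSF was drawn by lumbar cannulation at −1 to 24 h postdose, with predose samples taken at 7–10 AM, and stored at −80°C in polypropylene. Aβ38/40/42 and total Aβ were measured by MSD immunoassay and Aβ37 by 6E10 sandwich immunoassay, in duplicate. Other Aβ fragments were measured by LC-MS/MS (LLOQ 30 pg/ml).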
# [6] = SAD study safety and tolerability; assay type: in vivo, human
# Summary of the method: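 Single-dose subjects, placebo-controlled and double-blind, were assessed by vital signs, physical examination, 12-lead ECG and clinical laboratory tests. AEs were spontaneously reported or elicited, and their onset, duration, intensity, seriousness, relatedness and action taken were recorded. AEs were tabulated by MedDRA 12.1 system organ class and preferred term.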
# brain Aβ42 = tested on: brain Aβ42; parameters: species or system human; settings: single 900-mg dose
# CYP3A4 = CYP3A4 (Homo sapiens, UniProt P08684); assay: Plasma 4βHC biomarker of CYP3A4 in the MAD study; assay type: in vivo; settings: any treatment cohort of the MAD study
# Summary of the method: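 During once-daily multiple dosing, plasma 4β-hydroxycholesterol was quantified by validated LC-MS/MS (LLOQ 2 ng/ml for 50 μl plasma). 4α-Hydroxycholesterol and total cholesterol were measured as normalisation factors.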
# [7] = SAD panel 4, 2 hours after 40 mg famotidine
# [8] = both, 300 mg, SAD panel 4, 300 mg, fasted
# [9] = both, 900 mg, SAD panel 8, 900 mg, elderly
# CYP3A4, sequence (P08684 whole entry): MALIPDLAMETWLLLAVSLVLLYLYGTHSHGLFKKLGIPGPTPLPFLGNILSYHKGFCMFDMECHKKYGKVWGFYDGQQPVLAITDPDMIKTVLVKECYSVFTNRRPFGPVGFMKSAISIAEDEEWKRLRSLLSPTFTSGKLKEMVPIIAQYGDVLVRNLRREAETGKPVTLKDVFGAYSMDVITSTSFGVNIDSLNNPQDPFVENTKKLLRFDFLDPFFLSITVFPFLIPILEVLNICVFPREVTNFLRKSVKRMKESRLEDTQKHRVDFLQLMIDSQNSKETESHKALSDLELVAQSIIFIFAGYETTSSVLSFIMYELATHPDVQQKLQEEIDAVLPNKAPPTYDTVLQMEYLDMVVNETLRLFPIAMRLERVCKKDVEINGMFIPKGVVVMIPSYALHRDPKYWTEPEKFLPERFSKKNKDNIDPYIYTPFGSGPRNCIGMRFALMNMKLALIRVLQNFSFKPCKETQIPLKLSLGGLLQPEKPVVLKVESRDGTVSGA
structure (smiles),measurement,setting,value
"CNc1nc(Nc2ccc(-n3cnc(C)n3)c(OC)c2)nc2c1CC[C@H]2c1ccc(F)cc1 [BMS-932481, (S)-7-(4-fluorophenyl)-N2-(3-methoxy-4-(3-methyl-1H-1,2,4-triazol-1-yl)phenyl)-N4-methyl-6,7-dihydro-5H-cyclopenta[d]pyrimidine-2,4-diamine]",higher Cmax in elderly than normal healthy young,"[1]; 900 mg single dose, range 3.4–4.3",3.8 fold
same,Between-subjects variability,[1]; SAD,27%–83
same,increase of AUC with famotidine (change in gastric pH),[1]; [7],approximately 15%
same,increase of Cmax with famotidine (change in gastric pH),[1]; [7],60%
same,Cmax,"[1]; both, 10 mg, SAD panel 1, 10 mg single dose",0.011 µg/mL
same,Cmax,"[1]; both, 30 mg, SAD panel 2, 30 mg single dose",0.049 µg/mL
same,AUC(0-t),[1]; [8],8.57 µg·h/mL
same,AUC(0-inf),[1]; [8],8.75 µg·h/mL
same,Cmax,[1]; [8],0.325 µg/mL
same,half-life,"[1]; both, 300 mg, t1/2 Mean (S.D.), SAD panel 4, 300 mg, fasted",20 h
same,AUC(0-t),[1]; [9],134 µg·h/mL
same,AUC(0-inf),[1]; [9],156 µg·h/mL
same,Cmax,[1]; [9],2.87 µg/mL
same,half-life,"[1]; both, mean terminal half-life, SAD, healthy young participants",16 to 32 h
same,AUC(0-t),"[1]; 900 mg, SAD panel 9, 900 mg",42.6 µg·h/mL
same,Cmax,"[1]; 900 mg, SAD panel 9, 900 mg",0.876 µg/mL
same,half-life,"[1]; 900 mg, t1/2 Mean (S.D.), SAD panel 9, 900 mg",32 h
same,dose proportionality of plasma exposure,"[1]; single dose, 10 to 1200 mg, healthy young volunteers",dose proportional
same,Tmax Median (Minimum–Maximum),"[2]; SAD panel 9, 900 mg",6 (4–18) h
same,AUC(0-t),"[2]; human, oral, 900 mg",0.097 µg·h/mL
same,Cmax,"[2]; human, oral, 900 mg",0.0065 µg/mL
same,Kp,"[2]; human, oral, 900 mg",< 0.01
same,Tmax,"[2]; human, oral, 900 mg",6 h
same,effect on CSF APL1β28 fragment,CSF Aβ peptides [3]; MAD,No effects
same,effect on CSF Aβ14 fragment,CSF Aβ peptides [3]; MAD,No effects
same,"Mean decrease in CSF Aβ40, change from baseline","CSF Aβ peptides [3]; MAD 50 mg, day 28",−36%
same,"Mean decrease in CSF Aβ42, change from baseline","CSF Aβ peptides [3]; MAD 50 mg, day 28",−38%
same,"increase of CSF Aβ37, of baseline","CSF Aβ peptides [3]; MAD 50 mg, day 28",292%
same,"Mean decrease in CSF Aβ40, change from baseline","CSF Aβ peptides [3]; MAD 100 mg, day 28",−44%
same,"Mean decrease in CSF Aβ42, change from baseline","CSF Aβ peptides [3]; MAD 100 mg, day 28",−46%
same,"increase of CSF Aβ37, of baseline","CSF Aβ peptides [3]; MAD 100 mg, day 28",518%
same,"increase of CSF Aβ37, of baseline","CSF Aβ peptides [3]; MAD 200 mg, 48, 72 or 96 hours after last dose",484%–545
same,CSF Aβ40 and Aβ42 levels four days after the last day of dosing,"CSF Aβ peptides [3]; MAD 200 mg, 96 hours after last dose",still significantly reduced
same,increase of CSF Aβ38,"CSF Aβ peptides [3]; MAD, 50 mg",20%
same,increase of CSF Aβ38,"CSF Aβ peptides [3]; MAD, 100 mg",69%
same,increase of CSF Aβ38,"CSF Aβ peptides [3]; MAD, 200 mg",68%
same,CSF Aβ42/CSF Aβ40 ratio,"CSF Aβ peptides [3]; MAD, especially at the 200-mg dose",Trends in lowering
same,effect on CSF AB17,CSF Aβ peptides [3]; SAD and MAD (Supplemental Figs. 4C and 5F),slight increases
same,effect on total Aβ in CSF,CSF Aβ peptides [3]; at higher dose levels,modest decreases
same,decrease of plasma Aβ40 levels,"[4]; MAD 50-mg dose, up to",40%–50
same,plasma Aβ42 during the dosing period,[4]; MAD 100- and 200-mg cohorts,below the limit of quantitation
same,reduction of plasma Aβ42 levels,"[4]; MAD 200-mg cohort, day 35 (11 days after the last dose)",46%
same,change in plasma total Aβ,[4]; multiple dose cohorts,No changes
same,effect on plasma Aβ42 and Aβ40,[4]; multiple-dose administrations,dose-dependently decreased
same,effect on CSF Aβ39,CSF Aβ peptides [5],appeared to lower
same,"effect on shorter CSF fragments Aβ14, Aβ15, and Aβ34",CSF Aβ peptides [5],no effect
same,"degree of CSFAβ42 lowering, elderly versus young",CSF Aβ peptides [5]; largely due to higher exposures in elderly,greater in elderly than in young
same,findings on ECG parameters,[6],no clinical relevant findings
same,AEs,[6]; 10 mg,3 (50.0) n (%)
same,Deaths,[6]; 10 mg,0 n (%)
same,Discontinuation due to AEs,[6]; 10 mg,0 n (%)
same,Drug-related AEs,[6]; 10 mg,0 n (%)
same,SAEs,[6]; 10 mg,0 n (%)
same,AEs,[6]; 30 mg,2 (33.3) n (%)
same,Deaths,[6]; 30 mg,0 n (%)
same,Discontinuation due to AEs,[6]; 30 mg,0 n (%)
same,Drug-related AEs,[6]; 30 mg,0 n (%)
same,SAEs,[6]; 30 mg,0 n (%)
same,AEs,[6]; 100 mg,1 (16.7) n (%)
same,Deaths,[6]; 100 mg,0 n (%)
same,Discontinuation due to AEs,[6]; 100 mg,0 n (%)
same,Drug-related AEs,[6]; 100 mg,0 n (%)
same,SAEs,[6]; 100 mg,0 n (%)
same,AEs,[6]; 300 mg P2 (cross-over phase 2),0 n (%)
same,Deaths,[6]; 300 mg P2 (cross-over phase 2),0 n (%)
same,Discontinuation due to AEs,[6]; 300 mg P2 (cross-over phase 2),0 n (%)
same,Drug-related AEs,[6]; 300 mg P2 (cross-over phase 2),0 n (%)
same,SAEs,[6]; 300 mg P2 (cross-over phase 2),0 n (%)
same,AEs,[6]; 300 mg P3 (cross-over phase 3),1 (16.7) n (%)
same,Deaths,[6]; 300 mg P3 (cross-over phase 3),0 n (%)
same,Discontinuation due to AEs,[6]; 300 mg P3 (cross-over phase 3),0 n (%)
same,Drug-related AEs,[6]; 300 mg P3 (cross-over phase 3),0 n (%)
same,SAEs,[6]; 300 mg P3 (cross-over phase 3),0 n (%)
same,AEs,[6]; 300 mg P (cross-over phase 1),0 n (%)
same,Deaths,[6]; 300 mg P (cross-over phase 1),0 n (%)
same,Discontinuation due to AEs,[6]; 300 mg P (cross-over phase 1),0 n (%)
same,Drug-related AEs,[6]; 300 mg P (cross-over phase 1),0 n (%)
same,SAEs,[6]; 300 mg P (cross-over phase 1),0 n (%)
same,AEs,[6]; 600 mg,0 n (%)
same,Deaths,[6]; 600 mg,0 n (%)
same,Discontinuation due to AEs,[6]; 600 mg,0 n (%)
same,Drug-related AEs,[6]; 600 mg,0 n (%)
same,SAEs,[6]; 600 mg,0 n (%)
same,AEs,[6]; 900 mg,3 (50.0) n (%)
same,Deaths,[6]; 900 mg,0 n (%)
same,Discontinuation due to AEs,[6]; 900 mg,0 n (%)
same,Drug-related AEs,[6]; 900 mg,1 (16.7) n (%)
same,SAEs,[6]; 900 mg,0 n (%)
same,Deaths,[6]; 900 mg C (CSF panel),0 n (%)
same,Discontinuation due to AEs,[6]; 900 mg C (CSF panel),0 n (%)
same,Drug-related AEs,[6]; 900 mg C (CSF panel),1 (10.0) n (%)
same,SAEs,[6]; 900 mg C (CSF panel),0 n (%)
same,AEs,[6]; 900 mg El (elderly),0 n (%)
same,Deaths,[6]; 900 mg El (elderly),0 n (%)
same,Discontinuation due to AEs,[6]; 900 mg El (elderly),0 n (%)
same,Drug-related AEs,[6]; 900 mg El (elderly),0 n (%)
same,SAEs,[6]; 900 mg El (elderly),0 n (%)
same,AEs,[6]; 1200 mg,0 n (%)
same,Deaths,[6]; 1200 mg,0 n (%)
same,Discontinuation due to AEs,[6]; 1200 mg,0 n (%)
same,Drug-related AEs,[6]; 1200 mg,0 n (%)
same,SAEs,[6]; 1200 mg,0 n (%)
same,tolerability after a single dose,"[6]; 10 to 1200 mg, healthy subjects",generally well tolerated
same,AEs,[6]; all treated,17 (27.9) n (%)
same,Deaths,[6]; all treated,0 n (%)
same,Discontinuation due to AEs,[6]; all treated,0 n (%)
same,Drug-related AEs,[6]; all treated,2 (3.3) n (%)
same,SAEs,[6]; all treated,0 n (%)
same,participants with drug-related AEs,[6]; two participants,3.3%
same,projected reduction of CSF Aβ42 from baseline,brain Aβ42,≥ 50%
same,changes in 4βHC levels,CYP3A4,no significant changes
